{"source": "ChEMBL document CHEMBL3085690", "about": "“Naturally occurring antimicrobial peptide OH-CATH30 selectively regulates the innate immune response to protect against sepsis” (J Med Chem, 2013)", "key": {"BMDM [1]": {"system": "BMDM", "assay": "Induction of CXCL3 mRNA up-regulation in mouse BMDM at 20 ug/ml after 3 hrs by qRT-PCR analysis", "assay_type": "functional", "how_it_was_run": "(§1)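 Murine BMDMs stimulated with peptide, then target mRNA quantified by qRT-PCR. Expression normalized to GAPDH, with untreated cells set to 1.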"}, "BMDM [2]": {"system": "BMDM", "assay": "Induction of CXCL2 mRNA up-regulation in mouse BMDM at 20 ug/ml after 3 hrs by qRT-PCR analysis", "assay_type": "functional", "how_it_was_run": "as §1"}, "BMDM [3]": {"system": "BMDM", "assay": "Induction of CCL3 mRNA up-regulation in mouse BMDM at 20 ug/ml after 3 hrs by qRT-PCR analysis", "assay_type": "functional", "how_it_was_run": "as §1"}, "[4]": {"assay": "Half life in Kunming mouse at 10 mg/kg, ip", "assay_type": "ADME, organism-based", "design": "dose 10 mg/kg, route intraperitoneal", "conditions": "in vivo"}, "Mus musculus [5]": {"system": "Mus musculus", "assay": "Stimulation of innate immune response in Kunming mouse infected with Escherichia coli ATCC 25922 assessed as reduction of bacterial burden in peritoneal lavage by measuring survival rate at 10 mg/kg, ip administered 5 hrs before bacterial infection measured up to 7 days", "assay_type": "functional, organism-based", "design": "dose 10 mg/kg", "how_it_was_run": "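Peptide at 10 mg/kg ip was given 5 h before ip challenge with E. coli 25922 (2.5 × 10^8 CFU), P. aeruginosa 27853 (8 × 10^7 CFU) or S. aureus 25923 (2 × 10^8 CFU) per mouse. Viable bacteria were counted in peritoneal lavage collected in 2 mL of cold saline (n = 7, 6 and 8 respectively; unpaired t test). Survival was recorded for up to 7 days.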"}, "Mus musculus [6]": {"system": "Mus musculus", "assay": "Stimulation of innate immune response in Kunming mouse assessed as protection against Pseudomonas aeruginosa ATCC 27853-induced mortality by measuring survival rate at 10 mg/kg, ip administered 5 hrs before bacterial infection measured up to 7 days", "assay_type": "functional", "conditions": "route intraperitoneal", "how_it_was_run": "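Female Kunming mice (18−22 g) received a single ip dose in sterile saline 5 h before ip challenge with P. aeruginosa 27853 (8 × 10^7 CFU/mouse; n = 8) or S. aureus 25923 (2 × 10^8 CFU/mouse; n = 10). Mice were checked every 6 h for up to 7 days, with a humane end point. Curves were compared by log-rank test.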"}, "Mus musculus [7]": {"system": "Mus musculus", "assay": "Stimulation of innate immune response in ip dosed Kunming mouse assessed as protection against Escherichia coli ATCC 25922-induced mortality by measuring survival rate measured up to 7 days", "assay_type": "functional, organism-based", "how_it_was_run": "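Kunming mice were challenged ip with E. coli 25922 at 2.5 × 10^8 CFU/mouse (n = 10). A single ip dose of peptide, from 1 to 10 mg/kg in sterile saline, was given 5 h before infection. Survival was followed for up to 7 days and compared by log-rank test.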"}, "[8]": {"target": "Transcription factor p65 (Mus musculus) (UniProt Q04207)", "sequence (Q04207 whole entry)": "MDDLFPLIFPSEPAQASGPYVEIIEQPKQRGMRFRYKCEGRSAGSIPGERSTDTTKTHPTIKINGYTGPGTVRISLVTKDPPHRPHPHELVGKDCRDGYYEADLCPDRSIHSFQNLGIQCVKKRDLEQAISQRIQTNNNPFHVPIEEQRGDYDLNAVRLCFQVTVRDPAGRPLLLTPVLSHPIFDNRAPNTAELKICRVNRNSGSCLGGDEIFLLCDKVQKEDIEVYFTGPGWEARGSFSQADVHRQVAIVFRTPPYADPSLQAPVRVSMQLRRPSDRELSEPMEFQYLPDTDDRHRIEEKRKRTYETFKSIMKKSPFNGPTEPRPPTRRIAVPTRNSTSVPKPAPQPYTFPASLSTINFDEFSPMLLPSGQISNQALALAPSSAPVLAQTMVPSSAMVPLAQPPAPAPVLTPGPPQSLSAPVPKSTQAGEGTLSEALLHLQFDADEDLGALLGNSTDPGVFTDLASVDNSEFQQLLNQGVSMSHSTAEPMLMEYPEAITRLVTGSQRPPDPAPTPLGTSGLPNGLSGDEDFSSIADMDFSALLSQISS", "assay": "Activation of NFkappaB in mouse BMDM assessed as degradation of IkappaBalpha at 10 ug/ml after 15 to 30 mins by Western blotting", "how_it_was_run": "(§2)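 BMDMs (bone marrow cells grown in RPMI 1640 with 10% FCS and 20% L929-conditioned medium) stimulated, then lysates run on 10% SDS-PAGE and transferred to PVDF. Membranes blocked with 5% BSA and probed with phospho-ERK1/2 and total ERK1/2 antibodies, or with anti-IκBα. HRP anti-rabbit secondary, chemiluminescent detection.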"}, "Mus musculus [9]": {"species": "Mus musculus", "assay": "Activation of JNK in mouse BMDM assessed as phosphorylation at 10 ug/ml by Western blotting", "how_it_was_run": "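BMDMs cultured in RPMI 1640 with 10% FCS and 20% L929-conditioned medium. Lysates separated by 10% SDS-PAGE, blotted to PVDF and blocked in 5% BSA. Probed for phospho-JNK/JNK or phospho-p38/p38, then HRP goat anti-rabbit IgG, chemiluminescence read-out.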"}, "[10]": {"target": "Mitogen-activated protein kinase 1 and 3 (ERK2 and ERK1) (Mus musculus) (UniProt P63085+Q63844)", "sequence (P63085 whole entry, looked up)": "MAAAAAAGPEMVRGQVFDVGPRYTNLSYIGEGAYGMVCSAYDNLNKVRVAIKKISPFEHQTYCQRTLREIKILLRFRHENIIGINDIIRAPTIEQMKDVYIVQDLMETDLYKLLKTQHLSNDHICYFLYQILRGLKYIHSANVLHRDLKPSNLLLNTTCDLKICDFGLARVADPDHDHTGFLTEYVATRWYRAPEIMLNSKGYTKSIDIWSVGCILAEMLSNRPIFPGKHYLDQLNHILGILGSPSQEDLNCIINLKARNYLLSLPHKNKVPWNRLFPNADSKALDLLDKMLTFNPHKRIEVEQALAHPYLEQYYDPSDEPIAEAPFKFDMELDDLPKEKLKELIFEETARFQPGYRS", "sequence (Q63844 whole entry, looked up)": "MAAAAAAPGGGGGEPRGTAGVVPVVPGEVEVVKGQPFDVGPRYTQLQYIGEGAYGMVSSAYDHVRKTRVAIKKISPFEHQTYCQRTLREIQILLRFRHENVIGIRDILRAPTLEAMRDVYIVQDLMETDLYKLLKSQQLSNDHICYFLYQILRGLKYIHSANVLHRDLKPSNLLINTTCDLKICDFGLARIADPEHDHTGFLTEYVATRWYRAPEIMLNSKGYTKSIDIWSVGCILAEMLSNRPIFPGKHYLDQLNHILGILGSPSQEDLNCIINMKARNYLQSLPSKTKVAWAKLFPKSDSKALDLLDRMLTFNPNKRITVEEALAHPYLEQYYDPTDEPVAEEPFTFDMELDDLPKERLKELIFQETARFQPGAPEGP", "assay": "Activation of ERK1/2 in mouse BMDM assessed as phosphorylation at 10 ug/ml after 15 to 30 mins by Western blotting", "assay_type": "protein assay", "how_it_was_run": "as §2"}, "[11]": {"assay": "Increase of CXCL2 production in mouse BMDM after 6 hrs by ELISA in presence of JNK inhibitor SP600125", "assay_type": "functional"}, "[12]": {"assay": "Increase of CXCL2 production in mouse BMDM after 6 hrs by ELISA in presence of MEK1/2 inhibitor U0126", "assay_type": "functional"}, "BMDM [13]": {"system": "BMDM", "assay": "Increase of CXCL2 production in mouse BMDM after 6 hrs by ELISA in presence of TLR4/MD2 Ab", "assay_type": "functional"}, "RAW264.7": {"system": "RAW264.7", "assay": "Inhibition of LPS-induced TNFalpha production in mouse RAW264.7 cells 2 to 50 ug/ml after 6 hrs by ELISA", "assay_type": "functional, cell-based"}, "Mus musculus [14]": {"system": "Mus musculus", "assay": "Stimulation of innate immune response in clodronate liposomes treated Kunming mouse monocytes depletion model assessed as recruitment of neutrophils at 10 mg/kg, ip", "assay_type": "functional, organism-based", "design": "dose 10 mg/kg"}, "Mus musculus [15]": {"system": "Mus musculus", "assay": "Stimulation of innate immune response in clodronate liposomes treated Kunming mouse monocytes depletion model assessed as increase of CXCL2 production in peritoneal lavage at 10 mg/kg, ip", "assay_type": "functional, organism-based", "design": "dose 10 mg/kg"}, "Mus musculus [16]": {"system": "Mus musculus", "assay": "Stimulation of innate immune response in Kunming mouse infected with Pseudomonas aeruginosa ATCC 27853 assessed as effect on CCL2 production in peritoneal lavage at 10 mg/kg, ip after 3 hrs by ELISA", "assay_type": "functional, organism-based", "design": "dose 10 mg/kg", "how_it_was_run": "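Mice were pretreated ip with peptide at 10 mg/kg 5 h before ip challenge with P. aeruginosa 27853 at 8 × 10^7 CFU/mouse. CCL2 and CXCL2 were measured in peritoneal lavage collected 3 h after inoculation. TNF-α and IL-6 were measured in serum collected 5 h after inoculation. All were read by ELISA; data are mean ± SD from four mice, unpaired t test.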"}, "Mus musculus [17]": {"system": "Mus musculus", "assay": "Stimulation of innate immune response in Kunming mouse infected with Pseudomonas aeruginosa ATCC 27853 assessed as effect on TNFalpha production in peritoneal lavage at 10 mg/kg, ip after 5 hrs by ELISA", "assay_type": "functional, organism-based", "design": "dose 10 mg/kg"}, "[18]": {"assay": "Cytotoxicity against mouse BMDM at 5 to 20 ug/ml by MTT assay"}, "THP-1": {"system": "THP-1", "assay": "Increase of cytokine production in PMA-differentiated human THP1 cells by ELISA", "assay_type": "functional, cell-based"}, "[19]": {"assay": "Increase of IL-1Ra protein level in mouse BMDM at 10 ug/ml after 18 hrs by ELISA", "assay_type": "functional", "how_it_was_run": "(§3)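 Bone marrow-derived macrophages (RPMI 1640, 10% FCS, 20% L929-conditioned medium) stimulated with peptide for 18 h. Cytokines and chemokines in culture supernatant quantified by sandwich ELISA. Mean ± SD from three independent experiments, unpaired t test.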"}, "BMDM [20]": {"system": "BMDM", "assay": "Increase of IL-6 protein level in mouse BMDM at 20 ug/ml after 18 hrs by ELISA", "assay_type": "functional", "how_it_was_run": "as §3"}, "BMDM [21]": {"system": "BMDM", "assay": "Increase of IL-1Ra protein level in mouse BMDM at 20 ug/ml after 18 hrs by ELISA", "assay_type": "functional", "how_it_was_run": "as §3"}, "[22]": {"assay": "Induction of IL-6 mRNA up-regulation in mouse BMDM at 20 ug/ml after 3 hrs by qRT-PCR analysis relative to control", "assay_type": "functional", "how_it_was_run": "as §1"}, "[23]": {"assay": "Induction of IL-1Ra mRNA up-regulation in mouse BMDM at 20 ug/ml after 3 hrs by qRT-PCR analysis relative to control", "assay_type": "functional", "how_it_was_run": "as §1"}}, "note": "Active and inactive are the calls of the source. The rule behind the calls is not given here. Peptide text beside a SMILES is read from it."}
{"smiles": "CC[C@H](C)[C@H](NC(=O)[C@@H](NC(=O)[C@H](CCCNC(=N)N)NC(=O)[C@@H]1CCCN1C(=O)[C@H](CCCCN)NC(=O)[C@H](CCCCN)NC(=O)[C@H](Cc1ccccc1)NC(=O)[C@H](Cc1ccccc1)NC(=O)[C@H](CCCCN)NC(=O)[C@H](CCCCN)NC(=O)[C@H](C)NC(=O)[C@H](CCCNC(=N)N)NC(=O)[C@H](CCCCN)NC(=O)[C@H](CCCCN)NC(=O)[C@@H](NC(=O)[C@H](CO)NC(=O)[C@H](CC(N)=O)NC(=O)[C@H](CCCCN)NC(=O)[C@H](CC(C)C)NC(=O)[C@H](CCCCN)NC(=O)[C@H](CCCCN)NC(=O)[C@H](Cc1ccccc1)NC(=O)[C@H](Cc1ccccc1)NC(=O)[C@@H](N)CCCCN)C(C)C)C(C)C)C(=O)NCC(=O)N[C@H](C(=O)N[C@@H](CO)C(=O)N[C@H](C(=O)N1CCC[C@H]1C(=O)N[C@@H](Cc1ccccc1)C(=O)O)[C@@H](C)CC)C(C)C", "note": "(H-KFFKKLKNSVKKRAKKFFKKPRVIGVSIPF-OH)", "values": [{"measurement": "Activity", "setting": "BMDM [1]", "result": "Active"}, {"measurement": "Activity", "setting": "BMDM [2]", "result": "Active"}, {"measurement": "Activity", "setting": "BMDM [3]", "result": "Active"}, {"measurement": "half-life", "setting": "[4]", "result": "< 1", "unit": "h"}, {"measurement": "Activity", "setting": "Mus musculus [5]", "result": "Active"}, {"measurement": "survival at 10 mg/kg", "setting": "Mus musculus [6]", "result": "> 85", "unit": "%"}, {"measurement": "Activity", "setting": "Mus musculus [7]", "result": "Dose-dependent effect"}, {"measurement": "Activity", "setting": "[8]", "result": "inactive"}, {"measurement": "Activity", "setting": "Mus musculus [9]", "result": "Active"}, {"measurement": "Activity", "setting": "[10]", "result": "Active"}, {"measurement": "Activity", "setting": "[11]", "result": 952, "unit": "pg/mL"}, {"measurement": "Activity", "setting": "[12]", "result": 979.6, "unit": "pg/mL"}, {"measurement": "Activity", "setting": "BMDM [13]", "result": "inactive"}, {"measurement": "inhibition", "setting": "RAW264.7", "result": "Active"}, {"measurement": "Activity", "setting": "Mus musculus [14]", "result": "inactive"}, {"measurement": "Activity", "setting": "Mus musculus [15]", "result": "inactive"}, {"measurement": "Activity", "setting": "Mus musculus [16]", "result": "Active"}, {"measurement": "Activity", "setting": "Mus musculus [17]", "result": "inactive"}, {"measurement": "Activity", "setting": "[18]", "result": "Non-toxic"}, {"measurement": "Activity", "setting": "THP-1", "result": "Active"}, {"measurement": "Activity", "setting": "[19]", "result": 232, "unit": "pg/mL"}, {"measurement": "Activity", "setting": "BMDM [20]", "result": "inactive"}, {"measurement": "Activity", "setting": "BMDM [21]", "result": "Active"}, {"measurement": "fold change (FC)", "setting": "[22]", "result": 4.5}, {"measurement": "fold change (FC)", "setting": "[23]", "result": 25}]}
